Experimental data taken from PMC5378063 (Medicinal chemistry (Shariqah (United Arab Emirates)), 2009).
Values after ≈ are worked out from the molar mass of the structure shown.

Columns and labels:
[1] = test system: M.tuberculosis H37Rv; assay: MIC, agar dilution method; format: cell-based, Mycobacterium tuberculosis
[2] = test system: M.tuberculosis H37Rv INHr; assay: MIC, agar dilution method; format: cell-based, Mycobacterium tuberculosis
[3] = test system: M.tuberculosis H37Rv RFPr; assay: MIC, agar dilution method; format: cell-based, Mycobacterium tuberculosis
[4] = test system: M.bovis BCG Tokyo; assay: MIC, agar dilution method; format: cell-based
[5] = test system: M.avium Flamingo; assay: MIC, agar dilution method; format: cell-based
[6] = test system: M.intracellulare ATCC15984; assay: MIC, agar dilution method; format: cell-based
[7] = test system: M.aurum; assay: MIC, agar dilution method; format: cell-based
[8] = test system: M.fortuitum NIHJ1615; assay: MIC, agar dilution method; format: cell-based
[9] = test system: M.smegmatis Takeo; assay: MIC, agar dilution method; format: cell-based
[10] = test system: nonreplicating Mtb; assay: Killing of nonreplicating bacteria, Wayne low oxygen model; format: cell-based, Mycobacterium tuberculosis
Outline: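 Aerobic preculture diluted 100-fold into tubes sealed with rubber septa, degassed with N₂ and held anaerobically for 24 days, into nonreplicating phase 2 of a modified Wayne model. Test compound in degassed solution was added and incubation continued for 96 h. Suspensions were then diluted and plated, grown aerobically at 37 °C, and colonies counted.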

[11] = test system: bacterial growth; assay: In vitro rescue studies with vitamin K supplementation; format: cell-based; settings: 22a ~2μM; vitamin K even at 400 μM
[12] = test system: DosS or DosR; assay: DosS/DosR upregulation; format: cell-based, Mycobacterium tuberculosis; settings: unpublished data
[13] = 10 μg/mL, 96 h exposure after 24 days anaerobic
[14] = Mycobacterium tuberculosis, H37RV
[15] = Mycobacterium tuberculosis variant bovis BCG, BCG
[16] = Mycobacterium intracellulare, ATCC15984

C=CCN(C)CCCCCCCCOc1ccc(C(=O)c2ccc(Cl)cc2)c(O)c1 [22a, allylaminomethanone-A]
MIC ([1]; M.tuberculosis H37Rv, agar dilution): 1.0 µg/mL (≈ 2.33 µM) | MIC ([2]; M.tuberculosis H37Rv INHr, agar dilution): 1.5 µg/mL (≈ 3.49 µM) | MIC ([3]; M.tuberculosis H37Rv RFPr, agar dilution): 1.5 µg/mL (≈ 3.49 µM) | MIC ([4]; M.bovis BCG Tokyo, agar dilution): 3.1 µg/mL (≈ 7.21 µM) | MIC ([5]; M.avium Flamingo, agar dilution): 6.3 µg/mL (≈ 14.7 µM) | MIC ([6]; M.intracellulare ATCC15984, agar dilution): 6.3 µg/mL (≈ 14.7 µM) | MIC [7]: 6.3 µg/mL (≈ 14.7 µM) | MIC [8]: 12.5 µg/mL (≈ 29.1 µM) | MIC [9]: 12.5 µg/mL (≈ 29.1 µM) | more effective in killing nonreplicating bacteria than ethambutol [10, 13]: 320 fold | more effective in killing nonreplicating bacteria than isoniazid [10, 13]: 180 fold | more effective in killing nonreplicating bacteria than rifampicin [10, 13]: 3 fold | colonies after treatment of nonreplicating Mtb ([10]; 50 μg/mL, 96 h exposure): no countable colonies | rescue of bacterial growth by supplementation with vitamin K [11]: not completely rescued | upregulation of DosS or DosR [12]: did not upregulate

NNC(=O)c1ccncc1 [INH, isoniazid]
MIC [1, 14]: 0.1 µg/mL (≈ 0.729 µM) | MIC [2, 14]: > 25 µg/mL | MIC [3, 14]: 0.05 µg/mL (≈ 0.365 µM) | MIC [4, 15]: 0.1 µg/mL (≈ 0.729 µM) | MIC ([5]; Mycobacterium avium): > 25 µg/mL | MIC [6, 16]: 12.5 µg/mL (≈ 91.1 µM)

CO[C@H]1/C=C/O[C@@]2(C)Oc3c(C)c(O)c4c(O)c(c(/C=N/N5CCN(C)CC5)c(O)c4c3C2=O)NC(=O)/C(C)=C\C=C\[C@H](C)[C@H](O)[C@@H](C)[C@@H](O)[C@@H](C)[C@H](OC(C)=O)[C@@H]1C [RFP, rifampicin]
MIC [1, 14]: 0.2 µg/mL (≈ 0.243 µM) | MIC [3, 14]: > 25 µg/mL | MIC [4, 15]: 0.1 µg/mL (≈ 0.122 µM) | MIC ([5]; Mycobacterium avium): 3.1 µg/mL (≈ 3.77 µM) | MIC [6, 16]: 3.1 µg/mL (≈ 3.77 µM)
